Measured values pooled from the literature.
Lines come from different studies, so protocols differ.
Target: Casein kinase II subunit alpha' (CSNK2A2, Homo sapiens, UniProt P19784)

| SMILES | assay | setting | quantity | result |
| --- | --- | --- | --- | --- |
| CCCCNc1ncc2c(-c3ccc(F)cc3)nn(C[C@H]3CC[C@H](N)CC3)c2n1 | target engagement in cells, inhibitor, chemoproteomics | 20 mM | inhibition | -43.5% |
| CCCS(=O)(=O)Nc1ccc(F)c(C(=O)c2c[nH]c3ncc(-c4ccc(Cl)cc4)cc23)c1F | enzyme activity, inhibitor | 1 µM | inhibition | < 10% |
| COc1cc(Cl)c(C(=O)N[C@@H](CN[C@H]2CC[C@@H](N)CC2)Cc2ccc(C#N)cc2)cc1-c1ccc(CN[C@H](C)c2ccc(C)cc2)o1 | enzyme activity, inhibitor | 1 µM | remaining activity | 106% |
| COc1cccc2c(NCc3ccccc3)nc(-n3c(N)nc4ccccc43)nc12 | target engagement in cells, inhibitor, chemoproteomics | 20 mM | inhibition | -11.7% |
| CC(=O)C1=C(C)N(c2cccc(C(F)(F)F)c2)C(=O)N[C@@H]1c1ccc(C#N)nc1 | cell-free assay, competition with immobilised ligand | 1 µM | remaining binding | 75.7% |
| COc1cc2c(Nc3ccc(Br)cc3F)ncnc2cc1OCC1CCN(C)CC1 | cell-free assay | 0.5 µM | remaining signal | 96.5% |
| CCN(CC)CCNC(=O)c1c(C)[nH]c(/C=C2\C(=O)Nc3ccc(F)cc32)c1C | enzyme activity, inhibitor | 10 µM | inhibition | 49% |
| CC(C)(C)c1nc2c(s1)c1nc(N)ncc1c1ccc(NS(=O)(=O)c3c(F)cccc3F)c(F)c12 | enzyme activity, inhibitor, radiometric | 1 µM | remaining activity | 94% |
| Nc1c(C(=O)NCc2ccc(C(=O)NCCCC3CCCCC3)cc2)cnn1-c1ccccc1 | cell-free assay, competition with immobilised ligand | 0.1 µM | remaining binding | 100% |
| O=C(Nc1cnn(-c2csc(C(=O)NC3COC3)c2)c1)Nc1ccccc1Cl | enzyme activity, inhibitor | 5 µM | remaining activity | 97.3% |
| CC(C)c1ccc(NC(=O)c2cccs2)c(-c2nc3ccccc3[nH]c2=O)c1 | enzyme activity, inhibitor | 1 µM | activity vs control | 121% |
| Cc1ccc(NC(=O)c2ccc(C)c(C(F)(F)F)c2)cc1C#Cc1nn(C2CCC(O)CC2)c2ncnc(N)c12 (stereo not drawn) | cell-free assay, inhibitor | 10 µM | remaining signal | 92% |
| Cc1ccc(Nc2nccc(N(C)c3ccc4c(C)n(C)nc4c3)n2)cc1S(N)(=O)=O | enzyme activity, inhibitor | 10 µM | inhibition | -14% |
| CC(C)CC(=O)N1CCc2nc(-c3ccc(Br)cc3)nc(N(C)Cc3ccccc3)c2C1 | cell-free assay, competition with immobilised ligand | 0.1 µM | remaining binding | 88% |
| O=C1Nc2ccc(Cl)cc2C1=Cc1cc(Cl)c(O)c(Cl)c1 | cell-free assay | 0.5 µM | remaining signal | 33.3% |
| Cc1sc(C(=O)NC2COC2)cc1-n1cc(NC(=O)Nc2c(F)cccc2Cl)cn1 | enzyme activity, inhibitor | 10 µM | remaining activity | 95.5% |
| O=C(NC[C@@H]1[C@H]2CN(C(=O)OCc3cc(C(F)(F)F)cc(C(F)(F)F)c3)C[C@@H]12)c1ccc2[nH]nnc2c1 | cell-free assay, competition with immobilised ligand | 1 µM | remaining binding | 92% |
| CCN(CC)c1ccc(C2=NNC(=O)CC2C)cc1[N+](=O)[O-] (stereo not drawn) | enzyme activity, inhibitor | 10 µM | remaining activity | 103% |
| CSc1cccnc1N1CCN(Cc2nc3ccccc3[nH]2)CC1 | cell-free assay, competition with immobilised ligand | 1 µM | remaining binding | 100% |
| Cn1cnc(Br)c1C1=CN(c2ncnc3[nH]cnc23)CCS1 | enzyme activity, inhibitor, radiometric | 2 µM | inhibition | 46.5% |
| CNCc1ccccc1-c1csc([C@@H](C)Nc2nc(C)nc3cc(OC)c(OC)cc23)c1 | cell-free assay, competition with immobilised ligand | 1 µM | remaining binding | 100% |
| CNC(=O)c1cc(Oc2ccc(NC(=O)Nc3ccc(Cl)c(C(F)(F)F)c3)cc2)ccn1 | enzyme activity, inhibitor | 0.3 µM | inhibition | -33% |
| COc1ccc2c(O[C@@H]3C[C@H]4C(=O)N[C@]5(C(=O)O)CC5/C=C\CCCCC[C@H](NC(=O)OC5CCCC5)C(=O)N4C3)cc(-c3csc(NC(=O)C(C)C)n3)nc2c1C (stereo partly drawn) | cell-free assay, competition with immobilised ligand | 1 µM | remaining binding | 100% |
| COc1cc2ncnc(Nc3ccc(Oc4ccccc4)cc3C)c2cc1OC | enzyme activity, inhibitor | 1 µM | inhibition | 7% |
